An excerpt weighted towards active compounds, which were near 1.7% of everything screened.
DNMT1 inh – blocks human DNA methyltransferase DNMT1. P26358. DNMT1 molecular beacon, Hinp1I cleavage, fluorescence. inhibition (reported as % activation of signal), % at 10 µM. hit rate 0.83% among 360,000. AID 588458; in the data active = inhibition above about 50%
LMPTP block – LMPTP (human) inhibition; P24666; recombinant LMPTP-A, OMFP fluorogenic substrate, fluorescence intensity; inhibition, % at 20 µM; hit rate 0.22% among 360,000; AID 651560;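 active = compounds that cut the enzyme signal by at least half of the control window in the single-dose screen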;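 note: plate controls were DMSO wells with enzyme plus substrate for no effect and substrate without enzyme for full effect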
Target sequence (P24666 whole entry, looked up): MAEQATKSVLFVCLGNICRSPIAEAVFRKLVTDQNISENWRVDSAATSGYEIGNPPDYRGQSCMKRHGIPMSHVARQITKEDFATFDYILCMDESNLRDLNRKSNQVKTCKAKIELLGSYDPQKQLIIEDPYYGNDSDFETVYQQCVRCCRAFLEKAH
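Material: LMPTP-A; amount: 0.625 nM enzyme; doses: single 20 µM dose; times: reaction 50 min, room temperature, dark; technique: fluorescence intensity of OMFP turnover product; benchmarks: no-enzyme and uninhibited controls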
Scp-1 inhibitor – Scp-1 (human) phosphatase inhibition. Recombinant Scp1, phosphopeptide, malachite green phosphate absorbance. inhibition, % at 20 µM. hit rate 0.88% among 340,000;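 active = inhibition above about 50% at 20 µM, limit read from the data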;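 note: plate controls were DMSO wells with enzyme for no effect and wells lacking enzyme for full effect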
Target sequence (Q9GZU7 76-261 limits assumed): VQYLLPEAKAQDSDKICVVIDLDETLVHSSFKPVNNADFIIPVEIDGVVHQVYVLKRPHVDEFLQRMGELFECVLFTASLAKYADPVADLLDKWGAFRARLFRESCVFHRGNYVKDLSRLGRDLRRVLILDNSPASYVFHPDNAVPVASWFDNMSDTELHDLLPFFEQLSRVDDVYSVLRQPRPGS
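Times: enzyme reaction 45 min at room temperature, colour 5 min, stabilisation 30 min. Material: SCP-1 catalytic fragment, aa 76-261. Medium: Acidic Tris acetate buffer with magnesium and detergent. Signal: colorimetric free-phosphate detection, absorbance 630 nm. Read-out basis: % inhibition of SCP-1 phosphate liberation. Reagent: Phosphorylated 17-residue peptide substrate.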
STEP block – inhibitors of human striatal-enriched phosphatase STEP. hit rate 0.25% among 360,000. P54829. recombinant STEP, OMFP fluorogenic substrate, fluorescence. AID 588621. inhibition, % at 20 µM;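 active = inhibition at 20 µM, scaled per plate between control wells, above about 37%, limit read from the data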;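 note: 0% = DMSO with enzyme and substrate and 100% = substrate only without enzyme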
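System: STEP (striatal-enriched tyrosine phosphatase) enzyme, cell-free; medium: Bis-Tris pH 6.0 buffer with DTT, detergent; dosing: 20 µM, 1% DMSO; times: reaction 20 min, ambient temperature; detection: fluorescence, 480/540 nm; read-out basis: normalized % inhibition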
SUMO1-SIM PPI – modulators of human SUMO1-mediated protein-protein interactions; SUMO1 binding to a labelled peptide, TR-FRET, 1 h; inhibition, % at 20 µM; hit rate 0.33% among 360,000; AID 602429; in the data active = inhibition above about 37%
Target sequence (P63165 whole entry, looked up): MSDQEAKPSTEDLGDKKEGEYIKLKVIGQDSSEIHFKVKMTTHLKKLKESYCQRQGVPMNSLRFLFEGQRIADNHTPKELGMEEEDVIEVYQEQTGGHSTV
Scp-1 conf – Scp-1 (human) inhibition, single-dose confirmed. recombinant SCP-1 catalytic domain, phosphate release, malachite green absorbance. hit rate 61% among 2,500. AID 540281. shares compounds with Scp-1 inhibitor. inhibition, % at 20 µM;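 note: plate controls were DMSO with enzyme for no effect and buffer wells lacking enzyme for full effect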
Scp-1 MG ctr – counter-screen for Scp-1 inhibitors: colorimetric interference; shares compounds with Scp-1 inhibitor; Colorimetric interference counterscreen, malachite green absorbance 630 nm; apparent inhibition (interference), % at 20 µM; 2,500 tested, under 10 active; AID 540313;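 note: compounds added after enzyme reaction finished so only phosphate colour detection is probed; plate controls were DMSO wells with completed Scp-1 reaction for no effect and substrate wells lacking enzyme for full effect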
Scp1 DSF – validation of human Scp-1 inhibitors by thermal shift binding. shares compounds with Scp-1 inhibitor. Recombinant SCP1, Sypro Orange thermal shift Tm. thermal shift relative to vanadate control, % at 40 µM. hit rate 25% among 1,500;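 active = substances whose mean melting-temperature shift, as a percentage of the reference inhibitor's shift, reaches about 5.3%, limit read from the data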;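 note: 0% = Tm of DMSO wells and 100% = Tm with sodium orthovanadate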
DNMT1 confirm – DNMT1 inhibition confirmation, single concentration; DNMT1 molecular beacon HinP1I cleavage, fluorescence; shares compounds with DNMT1 inh; inhibition, % at 10 µM; hit rate 8% among 2,300;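 active = average inhibition of at least 30% in the single-concentration confirmation test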
DNMT1 interf – counter-screen for DNMT1 inhibitors: spectral interference | shares compounds with DNMT1 inh | DNMT1 molecular beacon spectral interference counterscreen, fluorescence 485/520 | activation (fluorescence interference), % at 10 µM | hit rate 1% among 2,300 | AID 602387;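 active = activation of at least 30% at 10 µM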;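 note: DNMT1 catalytic domain with a HinP1I cleavage step and a FAM/dabcyl DNA beacon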
* hit, by the source's call; x = not tested or not shown.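 Rule for the calls, unless noted: active = inhibition of at least 30% at 20 µM; inactive = the rest.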

SMILES	DNMT1 inh	LMPTP block	Scp-1 inhibitor	STEP block	SUMO1-SIM PPI	Scp-1 conf	Scp-1 MG ctr	Scp1 DSF	DNMT1 confirm	DNMT1 interf
CCCCn1c(N)c(N(CCOC)C(=O)c2ccc(Cl)c(S(=O)(=O)N3CCCCC3)c2)c(=O)[nH]c1=O	2	-1	10	1	-2	x	x	x	x	x
CCC1(CC)NC(=O)N(CC(=O)Nc2sc3c(c2C(N)=O)CCC3)C1=O	77*	17	68*	-2	25	61*	-8	12*	4	-5
CCc1ccccc1NC(=O)COc1cccc(-n2cnnn2)c1	2	-1	-5	0	2	x	x	x	x	x
CCCOc1ccc(/C=c2\sc3nc(-c4ccco4)nn3c2=O)cc1OCC	73*	2	84*	1	14	9	-25	x	3	1
NC(=O)c1c(NC(=O)CSc2nnc(-c3ccco3)n2-c2ccccc2)sc2c1CCC2	86*	21	76*	5	16	75*	-4	1	3	3
Cc1csc2c(=O)sc(NC(=O)c3ccc(F)cc3)nc12	8	-2	0	0	4	x	x	x	x	x
Cc1ccc(-c2ccc(CN3C(C)C(=O)N(Cc4cn(Cc5ccco5)nn4)CCS3(=O)=O)cc2)cc1 (centres undefined)	-11	2	x	3	6	x	x	x	x	x
O=C(CCCc1nc(-c2ccccc2)no1)Nc1cccnc1	0	1	9	3	3	x	x	x	x	x
COC[C@H]1CCCN1c1ccc2c(c1)O[C@@H](COCc1ccccc1)CN([C@H](C)c1ccccc1)S2(=O)=O	x	2	x	x	-2	x	x	x	x	x
Cc1ccccc1-c1cc2nc(Nc3ccc(F)cc3)n(C)c(=O)c2s1	-15	5	x	-2	-4	x	x	x	x	x
Cc1ccc(S(=O)(=O)N2CCN(C(=O)Cc3ccc(S(=O)(=O)N4CCOCC4)s3)CC2)cc1	-3	1	-4	0	0	x	x	x	x	x
O=C1NCCN1CCNS(=O)(=O)c1ccc(F)cc1	2	-1	-10	2	1	-19	-16	x	x	x
O=C(CCS(=O)(=O)c1ccc(Br)cc1)Nc1cc(F)ccc1F	62*	-1	73*	7	9	58*	-14	-2	3	4
CC(=O)Nc1cc(=O)c2cccnc2[nH]1	63*	64*	82*	10	31	61*	-5	2	16	7
O=[N+]([O-])c1ccc(/C=N/Nc2nc(-c3ccccc3)c3cc(Br)ccc3n2)o1	51*	60*	101*	16	-13	76*	-5	5	6	1
CCOc1cc(/C=C/c2cccc[n+]2C)ccc1OCC(=O)Nc1ccc(C)cc1	0	0	4	-4	-25	x	x	x	x	x
CSc1nc(N)nc2c1ncn2C1OC(CO)C(O)C1O (centres undefined)	3	-1	-5	-3	0	-11	-15	x	x	x
Cc1occc1C(=O)NCc1cccc(CNC(=O)c2ccoc2C)c1	51*	7	51*	4	25	73*	-9	5	18	3
CC1=CCC(C(=O)O)C(C(=O)NC2CCCCC2)C1 (centres undefined)	79*	1	100*	22	51*	75*	-7	-23	0	2
CCOC(=O)[C@]12CCC=C1N(Cc1ccc(Cl)cc1Cl)C(=O)[C@H](CC(=O)NCC1CCCCC1)C2	x	4	x	x	0	x	x	x	x	x
Cc1nc(SCC(=O)O)c(C#N)c2c1CCCC2	58*	2	96*	16	26	70*	-13	4	2	3
